In brackets after ≈: the same amount, converted by molar mass.
How the values were obtained:
[1] = target: DNA-directed RNA polymerase subunit beta (Escherichia coli K-12) (UniProt P0A8V2); test: Percent inhibition at a concentration of 100 ug/mL of RNA polymerase isolated from Escherichia coli K12 (Sigma)
Bacteroides fragilis = test: Minimum inhibitory concentration against Bacteroides fragilis ATCC 25285; type: functional
In short: (§1)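 Anaerobic MICs by 2-fold dilution in Wilkens-Chalgren broth, reported in micrograms/milliliter.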

[2] = test system: Bacteroides thetaiotaomicron; test: Minimum inhibitory concentration against Bacteroides thetaiotaomicron ATCC 29741; type: functional; in short: as §1
Clostridioides difficile = test: Minimum inhibitory concentration against Clostridium difficile ATCC 9689; type: functional; in short: as §1
Clostridium perfringens = test: Minimum inhibitory concentration against Clostridium perfringens ATCC 13124; type: functional
In short: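 Anaerobic MIC by 2-fold dilution in Wilkens-Chalgren broth; values in µg/mL.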

Pseudomonas aeruginosa = test: Minimum inhibitory concentration (MIC) against the cell line Pseudomonas aeruginosa A5007; type: functional
In short: (§2)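 Aerobic MICs by 2-fold dilution on brain–heart infusion agar, reported in micrograms/milliliter.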

Streptococcus pyogenes = test: Minimum inhibitory concentration (MIC) against the cell line Streptococcus pyogenes EES61; type: functional; in short: as §2
Micrococcus luteus = test: Minimum inhibitory concentration (MIC) against the cell line Micrococcus luteus ATCC 4698; type: functional; in short: as §2
Staphylococcus aureus [3] = test: Minimum inhibitory concentration (MIC) against the cell line Staphylococcus aureus A5177; type: functional; in short: as §2
Escherichia coli [4] = test: Minimum inhibitory concentration (MIC) against the cell line Escherichia coli juhl; type: functional; in short: as §2
Escherichia coli [5] = test: Minimum inhibitory concentration (MIC) against the cell line Escherichia coli H560; type: functional; in short: as §2
Staphylococcus aureus [6] = test: Minimum inhibitory concentration (MIC) against the cell line Staphylococcus aureus ATCC 6538P; type: functional; in short: as §2
Streptococcus equinus = test: Minimum inhibitory concentration (MIC) against the cell line Streptococcus bovis A5169; type: functional; in short: as §2
Staphylococcus aureus [7] = test: Minimum inhibitory concentration (MIC) against the cell line Staphylococcus aureus CMX 686B; type: functional; in short: as §2
[8] = test system: Staphylococcus epidermidis; test: Minimum inhibitory concentration (MIC) against the strain Staphylococcus epidermidis 3519
Staphylococcus aureus [9] = test: Minimum inhibitory concentration (MIC) against the cell line Staphylococcus aureus 45; type: functional; in short: as §2

DNA-directed RNA polymerase subunit beta (Escherichia coli K-12), sequence (P0A8V2 whole entry, looked up): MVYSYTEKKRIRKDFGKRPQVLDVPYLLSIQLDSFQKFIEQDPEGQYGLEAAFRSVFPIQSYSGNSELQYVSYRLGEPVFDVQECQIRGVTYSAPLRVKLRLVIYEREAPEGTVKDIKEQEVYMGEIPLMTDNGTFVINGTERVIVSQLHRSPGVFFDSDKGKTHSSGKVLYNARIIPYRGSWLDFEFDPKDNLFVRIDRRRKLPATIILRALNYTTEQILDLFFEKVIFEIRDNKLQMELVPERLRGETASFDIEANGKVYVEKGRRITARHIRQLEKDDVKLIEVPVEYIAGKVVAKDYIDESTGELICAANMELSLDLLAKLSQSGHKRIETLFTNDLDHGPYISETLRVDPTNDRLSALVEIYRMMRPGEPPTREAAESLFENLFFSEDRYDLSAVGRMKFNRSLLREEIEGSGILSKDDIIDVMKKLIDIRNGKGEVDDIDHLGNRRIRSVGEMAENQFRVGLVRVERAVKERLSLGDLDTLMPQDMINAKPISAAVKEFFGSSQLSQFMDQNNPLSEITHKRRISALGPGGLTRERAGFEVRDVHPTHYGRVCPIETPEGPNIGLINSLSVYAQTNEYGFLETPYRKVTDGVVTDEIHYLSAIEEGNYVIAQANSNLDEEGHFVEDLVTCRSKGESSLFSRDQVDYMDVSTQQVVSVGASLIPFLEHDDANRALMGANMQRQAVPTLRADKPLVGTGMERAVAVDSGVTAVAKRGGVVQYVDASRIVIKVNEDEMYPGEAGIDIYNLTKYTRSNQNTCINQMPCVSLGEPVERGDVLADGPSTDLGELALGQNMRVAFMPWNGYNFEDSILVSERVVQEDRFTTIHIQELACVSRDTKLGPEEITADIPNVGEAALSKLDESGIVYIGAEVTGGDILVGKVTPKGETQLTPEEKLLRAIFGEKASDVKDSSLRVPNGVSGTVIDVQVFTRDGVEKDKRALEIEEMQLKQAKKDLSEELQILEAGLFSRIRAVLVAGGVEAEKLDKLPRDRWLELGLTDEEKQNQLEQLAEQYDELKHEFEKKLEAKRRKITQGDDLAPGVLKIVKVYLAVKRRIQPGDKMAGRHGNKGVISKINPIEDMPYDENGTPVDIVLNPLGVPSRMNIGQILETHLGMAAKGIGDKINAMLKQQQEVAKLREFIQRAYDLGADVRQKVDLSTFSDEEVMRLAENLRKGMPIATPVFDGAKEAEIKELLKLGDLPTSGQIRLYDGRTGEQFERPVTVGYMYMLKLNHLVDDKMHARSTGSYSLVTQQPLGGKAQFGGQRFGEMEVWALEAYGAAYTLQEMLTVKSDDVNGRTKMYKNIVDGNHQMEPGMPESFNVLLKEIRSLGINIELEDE

## CO[C@H]1/C=C/O[C@@]2(C)Oc3c(C)c(O)c4c(O)c(c(/C=N/N5CCN(C)CC5)c(O)c4c3C2=O)NC(=O)/C(C)=C\C=C\[C@H](C)[C@H](O)[C@@H](C)[C@@H](O)[C@@H](C)[C@H](OC(C)=O)[C@@H]1C
[1]
  inhibition: 57%

## CC(/C=C/C(O)=C1\C(=O)C2CCCN2C1=O)=C\c1ccc2ccccc2c1 (stereo not drawn)
Bacteroides fragilis
  MIC: 31 µg/mL (≈ 86.2 µM)
[2]
  MIC: 62 µg/mL (≈ 172 µM)
Clostridioides difficile
  MIC: 16 µg/mL (≈ 44.5 µM)
Clostridium perfringens
  MIC: 31 µg/mL (≈ 86.2 µM)

## CCCCCC(/C=C/C(O)=C1\C(=O)CN(C)C1=O)=C\c1ccccc1
Bacteroides fragilis
  MIC: 62 µg/mL (≈ 183 µM)
[2]
  MIC: 125 µg/mL (≈ 368 µM)
[1]
  inhibition: 5.6%
Clostridioides difficile
  MIC: 31 µg/mL (≈ 91.3 µM)
Clostridium perfringens
  MIC: 16 µg/mL (≈ 47.1 µM)

## CC(/C=C/C(=O)C1=C(O)CN(C)C1=O)=C\c1ccccc1
Bacteroides fragilis
  MIC: 4 µg/mL (≈ 14.1 µM)
[2]
  MIC: 8 µg/mL (≈ 28.2 µM)
Clostridioides difficile
  MIC: 4 µg/mL (≈ 14.1 µM)
Clostridium perfringens
  MIC: 8 µg/mL (≈ 28.2 µM)

## CC(/C=C/C(O)=C1\C(=O)CNC1=O)=C\c1ccccc1
Bacteroides fragilis
  MIC: 4 µg/mL (≈ 14.9 µM)
[2]
  MIC: 4 µg/mL (≈ 14.9 µM)
[1]
  inhibition: 4.5%
Clostridioides difficile
  MIC: 4 µg/mL (≈ 14.9 µM)
Clostridium perfringens
  MIC: 8 µg/mL (≈ 29.7 µM)

## CN1CC(O)=C(C(=O)/C=C/C=C/c2ccccc2)C1=O
Bacteroides fragilis
  MIC: 62 µg/mL (≈ 230 µM)
[2]
  MIC: 62 µg/mL (≈ 230 µM)
Clostridioides difficile
  MIC: 16 µg/mL (≈ 59.4 µM)
Clostridium perfringens
  MIC: 125 µg/mL (≈ 464 µM)

## O=C(/C=C/C(Cl)=C/c1ccccc1)C1=C(O)CNC1=O
Bacteroides fragilis
  MIC: 8 µg/mL (≈ 27.6 µM)
[2]
  MIC: 8 µg/mL (≈ 27.6 µM)
[1]
  inhibition: 3.2%
Clostridioides difficile
  MIC: 4 µg/mL (≈ 13.8 µM)
Clostridium perfringens
  MIC: 4 µg/mL (≈ 13.8 µM)

## CN1CC(O)=C(C(=O)/C=C/C(Cl)=C/c2ccccc2)C1=O
Bacteroides fragilis
  MIC: 16 µg/mL (≈ 52.7 µM)
[2]
  MIC: 16 µg/mL (≈ 52.7 µM)
Clostridioides difficile
  MIC: 8 µg/mL (≈ 26.3 µM)
Clostridium perfringens
  MIC: 8 µg/mL (≈ 26.3 µM)

## O=C(/C=C/C=C/c1ccccc1)C1=C(O)CNC1=O
Bacteroides fragilis
  MIC: 50 µg/mL (≈ 196 µM)
[2]
  MIC: 50 µg/mL (≈ 196 µM)
Clostridioides difficile
  MIC: 25 µg/mL (≈ 97.9 µM)
Clostridium perfringens
  MIC: 25 µg/mL (≈ 97.9 µM)

## CC(/C=C/C(=O)C1=C(O)CN(C)C1=O)=C\C1CCCCC1
Bacteroides fragilis
  MIC: 8 µg/mL (≈ 27.6 µM)
[2]
  MIC: 8 µg/mL (≈ 27.6 µM)
Clostridioides difficile
  MIC: 4 µg/mL (≈ 13.8 µM)
Clostridium perfringens
  MIC: 4 µg/mL (≈ 13.8 µM)

## CC(/C=C/C(O)=C1\C(=O)CN(C)C1=O)=C\C(C)c1ccccc1 (stereo not drawn)
Bacteroides fragilis
  MIC: 8 µg/mL (≈ 25.7 µM)
[2]
  MIC: 16 µg/mL (≈ 51.4 µM)
Clostridioides difficile
  MIC: 125 µg/mL (≈ 401 µM)
Clostridium perfringens
  MIC: 125 µg/mL (≈ 401 µM)

## CC(/C=C/C(=O)C1=C(O)CN(C)C1=O)=C\C1CCCCO1 (stereo not drawn)
Bacteroides fragilis
  MIC: 125 µg/mL (≈ 429 µM)
[2]
  MIC: 125 µg/mL (≈ 429 µM)
Clostridioides difficile
  MIC: 125 µg/mL (≈ 429 µM)
Clostridium perfringens
  MIC: 125 µg/mL (≈ 429 µM)

## COCCOCc1ccc2ccccc2c1/C=C(C)/C=C/C(O)=C1\C(=O)CN(C)C1=O
Bacteroides fragilis
  MIC: 125 µg/mL (≈ 297 µM)
[2]
  MIC: 250 µg/mL (≈ 593 µM)
Clostridioides difficile
  MIC: 8 µg/mL (≈ 19 µM)
Clostridium perfringens
  MIC: 125 µg/mL (≈ 297 µM)

## CC(/C=C/C(O)=C1\C(=O)CNC1=O)=C\c1ccc2ccccc2c1
Pseudomonas aeruginosa
  MIC: 100 µg/mL (≈ 313 µM)
Bacteroides fragilis
  MIC: ≤ 0.5 µg/mL
[2]
  MIC: ≤ 0.5 µg/mL
Streptococcus pyogenes
  MIC: 12.5 µg/mL (≈ 39.1 µM)
Micrococcus luteus
  MIC: 6.2 µg/mL (≈ 19.4 µM)
Staphylococcus aureus [3]
  MIC: 1.56 µg/mL (≈ 4.88 µM)
Escherichia coli [4]
  MIC: > 100 µg/mL
Escherichia coli [5]
  MIC: > 100 µg/mL
Staphylococcus aureus [6]
  MIC: 0.78 µg/mL (≈ 2.44 µM)
Streptococcus equinus
  MIC: 12.5 µg/mL (≈ 39.1 µM)
[1]
  inhibition: 13.1%
Clostridioides difficile
  MIC: ≤ 0.5 µg/mL
Staphylococcus aureus [7]
  MIC: 0.78 µg/mL (≈ 2.44 µM)
Clostridium perfringens
  MIC: ≤ 0.5 µg/mL
[8]
  MIC: 3.1 µg/mL (≈ 9.71 µM)
Staphylococcus aureus [9]
  MIC: 0.78 µg/mL (≈ 2.44 µM)

## CC(/C=C/C(=O)C1=C(O)CN(C)C1=O)=C\c1ccccn1
Bacteroides fragilis
  MIC: 62 µg/mL (≈ 218 µM)
[2]
  MIC: 125 µg/mL (≈ 440 µM)
Clostridioides difficile
  MIC: 8 µg/mL (≈ 28.1 µM)
Clostridium perfringens
  MIC: 31 µg/mL (≈ 109 µM)

## COc1ccc(/C=C(C)/C=C/C(O)=C2\C(=O)CN(C)C2=O)c2ccccc12
Bacteroides fragilis
  MIC: 62 µg/mL (≈ 171 µM)
[2]
  MIC: 125 µg/mL (≈ 344 µM)
Clostridioides difficile
  MIC: 4 µg/mL (≈ 11 µM)
Clostridium perfringens
  MIC: 2 µg/mL (≈ 5.5 µM)

## CN1CC(O)=C(C(=O)/C=C/C=C/c2ccccc2[N+](=O)[O-])C1=O
Bacteroides fragilis
  MIC: 62 µg/mL (≈ 197 µM)
[2]
  MIC: 62 µg/mL (≈ 197 µM)
Clostridioides difficile
  MIC: 62 µg/mL (≈ 197 µM)
Clostridium perfringens
  MIC: 62 µg/mL (≈ 197 µM)

## CN1CC(O)=C(C(=O)/C=C/C(Br)=C/c2ccccc2)C1=O
Bacteroides fragilis
  MIC: 16 µg/mL (≈ 46 µM)
[2]
  MIC: 16 µg/mL (≈ 46 µM)
Clostridioides difficile
  MIC: 16 µg/mL (≈ 46 µM)
Clostridium perfringens
  MIC: 8 µg/mL (≈ 23 µM)

## CC(/C=C/C(=O)C1=C(O)CN(C)C1=O)=C\c1ccnc2ccccc12
Bacteroides fragilis
  MIC: 16 µg/mL (≈ 47.9 µM)
[2]
  MIC: 31 µg/mL (≈ 92.7 µM)
Clostridioides difficile
  MIC: 8 µg/mL (≈ 23.9 µM)
Clostridium perfringens
  MIC: 8 µg/mL (≈ 23.9 µM)
